Experimental data reported in ChEMBL document CHEMBL4513216, “Probing the Open Global Health Chemical Diversity Library for Multistage-Active Starting Points for Next-Generation Antimalarials” (ACS Infect Dis, 2020).

Assay: Toxicity liver stage against HepG2, at 10uM
Format: cell-based
Design: test concentration 10 uM, cell line HepG2-A16-CD81EGFP
Details: human, HepG2-A16-CD81EGFP cells; read-out: INHIBITION
Outline: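 Uninfected HepG2-A16-CD81EGFP cells, 3 × 10^3 per well, 1536-well, plated on prespotted compound at 10 μM final, parasite-free screening media added to match infected plates; puromycin 10 μM positive, DMSO 0.5% negative; run in parallel with 48 h PbLuc assay at 37 °C, 5% CO2; viability by CellTiter-Glo luminescence, normalized to controls.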

| Compound | cytotoxicity at 10 µM |
| --- | --- |
| COCc1nc(CNC2CCN(C(C)C)CC2)no1 | 4.04% |
| O=C(Nc1cn[nH]c1)c1ccncc1 | -6.01% |
| CC(O)CN1CCC(CNCc2ccccc2F)CC1 (stereo unspecified) | -11.4% |
| Cc1cnc(C(=O)N2CCOCC2C)cn1 (stereo unspecified) | -3.83% |
| Cc1nn(C)c(N(C)C)c1CNC(C)c1cccc(OC(C)C)c1 (stereo unspecified) | -7.76% |
| O=C(CN1CCN(c2ccc3nncn3n2)CC1)NC1CCCC1 | -33.9% |
| Cc1cccc(COC[C@]23COC[C@H]2CN(c2ncccn2)C3)n1 | -76.2% |
| O=C(Cn1c(=O)n(Cc2ccco2)c2ncccc21)NC1CCCC1 | -3.05% |
| CCCc1nc(N2CCCC(CCOC)C2)c2cnn(C)c2n1 (stereo unspecified) | 12.1% |
| Cc1ccc(C)c(C(=O)Nc2ccc(OC3CCN(C)CC3)cc2)c1 | 8.97% |
| CS(=O)(=O)CCCN(CCc1cccc(F)c1)C1CC1 | -18.3% |
| Cc1cccc(CN2C[C@@H]3CN(C(=O)c4ccsc4)C[C@@H]3C2=O)c1 | -18.8% |
| COc1cc(CNC(=O)Nc2nnc(C3CC3)s2)ccc1O | 31.3% |
| CC[C@H]1CN(C(=O)c2cccc(-n3cnnc3)n2)CC[C@@]1(C)O | 3.66% |
| CC(=O)NCCC(=O)Nc1sccc1C(=O)C(C)(C)C | -46.3% |
| CCOCC(=O)NCC(C)(O)c1cc(C)oc1C (stereo unspecified) | 1.85% |
| CCn1ncc(S(=O)(=O)NC2(CN3CCOCC3)CCCCC2)c1C | 3.83% |
| O=C(Cn1cnnn1)NC(c1ccccc1)c1ccc2c(c1)CCCO2 (stereo unspecified) | -1.47% |
| Cc1cc2nc(C(C)C)cc(N3CCN(S(N)(=O)=O)CC3)n2n1 | -11.3% |

| Compound | cytotoxicity at 10 µM |
| --- | --- |
| O=C1NCCN1CCNc1cc(-c2ccncc2)nc2ccnn12 | -4.76% |
| c1cnc(NCc2nnn3c2CN(Cc2cccs2)CCC3)nc1 | 10.1% |
| Cc1cc(NC(=O)CCn2nc(C)c3ccccc32)n(C)n1 | 3.4% |
| CCn1c(C)nnc1SCCNc1cc(COC)ncn1 | 6.35% |
| CC(C)NCc1cccnc1N1CCN(c2ccccn2)CC1 | -3.85% |
| OCCn1cc(CN2CCN(CCOc3ccccc3F)CC2)cn1 | -5.72% |
| O=C1CC(c2ccccc2)c2sc(C(=O)O)c(-c3ccccc3)c2N1 (stereo unspecified) | -2.31% |
| Cc1nn(CC(=O)N2CCN(c3cnccn3)CC2)c(C)c1Cl | 7.76% |
| CN1C(=O)CCCC12CCCN(C(=O)c1cc(F)cc(F)c1)C2 (stereo unspecified) | -1.54% |
| Cn1ccnc1CN1CCN(CC(=O)NCc2cccs2)CC1 | -8.25% |
| CN(Cc1nccn1C)C1CCCN(Cc2noc(C3CC3)n2)C1 (stereo unspecified) | -3.54% |
| CSCCC(=O)N1CCCCC1CCn1cccn1 (stereo unspecified) | -1.94% |
| CCC(CC)c1cc(CNC(=O)N2CCOCC2CC)on1 (stereo unspecified) | -5.59% |
| C[C@@H]1CN(CC(C)(C)N2CCOCC2)CC[C@@]1(O)C1CCOCC1 | -1.71% |
| Cc1noc(C)c1-c1ccnc(C2CCN(C3CCOCC3)CC2)c1 | -28.7% |
| CCN(CC)C(=O)c1c(Br)cnn1CC | 2.63% |
| Cc1cc(C(=O)NCc2ccnc(N(C)C)c2)c(C)o1 | -2.43% |
| CCC(Nc1nc(C)nc2onc(C)c12)c1cccs1 (stereo unspecified) | 52.4% |
| COc1nccnc1N1CCN(Cc2ccc3c(c2)OCO3)C(=O)C1 | -1.65% |

| Compound | cytotoxicity at 10 µM |
| --- | --- |
| CC(C)(C)CC(=O)NC(C)(C(N)=O)c1cccc(Cl)c1 (stereo unspecified) | 11.5% |
| O=C(Cc1ccc2c(c1)CCC2)N1CCCC(n2cccn2)C1 (stereo unspecified) | -7.81% |
| CC(C)Cc1cc(NC(=O)c2cc(Cl)c[nH]2)n(C)n1 | -7.94% |
| CC(C)c1nnc(CN2CCC3(CC2)Nc2ccccc2NC3=O)o1 | -1.48% |
| O=C(Cc1ccncc1)N1CCC2(CC1)CC(c1ccccc1)CO2 (stereo unspecified) | -86.1% |
| Cc1ccc2[nH]c(=O)c(CN(C)Cc3cc(C4CC4)[nH]n3)cc2c1 | -3.07% |
| CCCN1CCCn2nc(CNC(=O)CC3CCS(=O)(=O)C3)cc2C1 (stereo unspecified) | -2.1% |
| CC(C)c1cc(N2CCC3(CC2)CN(C)CCN3C)ncn1 | -16.2% |
| Cc1cccc(CN2CC[C@@H]3[C@@H]2CCN3C(=O)Cc2cccs2)n1 | -114% |
| CC(C)n1nc2c(cc1=O)CN(Cc1ccc(-n3cccn3)cc1)CC2 | -145% |
| CCCn1nc(C)c(CN2CC3(CCOC3)CCC2=O)c1C (stereo unspecified) | 4.28% |
| COCCCC1CCCCN1Cc1cn2cc(C)ccc2n1 (stereo unspecified) | 3.21% |
| Fc1ccccc1C1NCCc2cc3c(cc21)OCCO3 (stereo unspecified) | -10.2% |
| CCCS(=O)(=O)N1CCc2onc(CNc3ncccn3)c2C1 | -2.25% |
| CCn1ccnc1CN1CCN(CC(O)CN2CCOCC2)CC1 (stereo unspecified) | -7.83% |
| CC(C)NC(=O)c1nnc2ccc(N3CCOCC3)cc2n1 | 1.86% |
| CN1CCOCC12CCN(c1nncs1)CC2 | 8.16% |
| Cc1cc(O)c(OCC(=O)Nc2nccs2)cn1 | 4.07% |
